In ChEMBL document CHEMBL1287641, “Synthesis, characterization and anti-microbial studies of some novel 2,4-disubstituted thiazoles” (2010):
Converted amounts (≈) assume the structure as drawn. The source made the active and inactive calls. No cut-off for these calls is given here.

How the values were obtained:
Escherichia coli [1] = test: Antibacterial activity against Escherichia coli after 16 hrs by serial dilution method; type: functional
How it was run: (§1)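 Broth tube serial dilution MIC. Test compounds were stocked at 1 mg/mL in DMF and twofold diluted in trypticase soya broth across six tubes. Each organism was grown 6 h at 37 °C, adjusted to […] (10⁸ cfu/mL) and diluted to 10⁵ cfu/mL; 1 mL was added per tube. Tubes were incubated 16 h at 37 °C. MIC was read as the concentration giving no visible growth. Inoculum and broth controls were included.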

Pseudomonas aeruginosa [2] = test: Antibacterial activity against Pseudomonas aeruginosa after 16 hrs by serial dilution method; type: functional; how it was run: as §1
Staphylococcus aureus [3] = test: Antibacterial activity against Staphylococcus aureus after 16 hrs by serial dilution method; type: functional; how it was run: as §1
Bacillus subtilis [4] = test: Antibacterial activity against Bacillus subtilis after 16 hrs by serial dilution method; type: functional; how it was run: as §1
Pseudomonas aeruginosa [5] = test: Antibacterial activity against Pseudomonas aeruginosa at 1.6125 to 50 ug/ml after 16 hrs by serial dilution method; type: functional, organism-based; how it was run: as §1
Bacillus subtilis [6] = test: Antibacterial activity against Bacillus subtilis at 1.6125 to 50 ug/ml after 16 hrs by serial dilution method; type: functional, organism-based; how it was run: as §1
Staphylococcus aureus [7] = test: Antibacterial activity against Staphylococcus aureus at 1.6125 to 50 ug/ml after 16 hrs by serial dilution method; type: functional, organism-based; how it was run: as §1
Escherichia coli [8] = test: Antibacterial activity against Escherichia coli at 1.6125 to 50 ug/ml after 16 hrs by serial dilution method; type: functional, organism-based; how it was run: as §1

SMILES	MIC (Escherichia coli [1])	MIC (Pseudomonas aeruginosa [2])	MIC (Staphylococcus aureus [3])	MIC (Bacillus subtilis [4])	Activity (Pseudomonas aeruginosa [5])	Activity (Bacillus subtilis [6])	Activity (Staphylococcus aureus [7])	Activity (Escherichia coli [8])
Clc1ccc(-c2csc(N/N=C/c3c[nH]nc3-c3cc(Cl)sc3Cl)n2)c(Cl)c1	1.61 µg/mL (≈ 3.3 µM)	1.61 µg/mL (≈ 3.3 µM)	3.12 µg/mL (≈ 6.39 µM)	1.61 µg/mL (≈ 3.3 µM)	–	–	–	–
Clc1ccc(-c2csc(N/N=C/c3c[nH]nc3-c3ccc(Cl)cc3Cl)n2)c(Cl)c1	50 µg/mL (≈ 103 µM)	–	3.12 µg/mL (≈ 6.47 µM)	–	inactive	inactive	–	–
O=c1oc2ccccc2cc1-c1csc(N/N=C/c2c[nH]nc2-c2ccc(Cl)cc2Cl)n1	1.61 µg/mL (≈ 3.34 µM)	1.61 µg/mL (≈ 3.34 µM)	3.12 µg/mL (≈ 6.48 µM)	1.61 µg/mL (≈ 3.34 µM)	–	–	–	–
O=c1oc2ccc(Br)cc2cc1-c1csc(N/N=C/c2c[nH]nc2-c2ccc(-c3ccccc3)cc2)n1	–	–	–	–	inactive	inactive	inactive	inactive
Clc1ccc(-c2csc(N/N=C/c3c[nH]nc3-c3ccc(-c4ccccc4)cc3)n2)c(Cl)c1	–	–	–	–	inactive	inactive	inactive	inactive
CSc1ccc(-c2n[nH]cc2/C=N/Nc2nc(-c3ccc(Cl)cc3Cl)cs2)cc1	50 µg/mL (≈ 109 µM)	50 µg/mL (≈ 109 µM)	–	50 µg/mL (≈ 109 µM)	–	–	inactive	–
CSc1ccc(-c2n[nH]cc2/C=N/Nc2nc(-c3cc4cc(Br)ccc4oc3=O)cs2)cc1	–	–	–	–	inactive	inactive	inactive	inactive
O=c1oc2ccccc2cc1-c1csc(N/N=C/c2c[nH]nc2-c2ccc(-c3ccccc3)cc2)n1	–	–	–	–	inactive	inactive	inactive	inactive
O=c1oc2ccccc2cc1-c1csc(N/N=C/c2c[nH]nc2-c2cc(Cl)sc2Cl)n1	3.12 µg/mL (≈ 6.4 µM)	1.61 µg/mL (≈ 3.3 µM)	1.61 µg/mL (≈ 3.3 µM)	1.61 µg/mL (≈ 3.3 µM)	–	–	–	–
O=c1oc2ccc(Br)cc2cc1-c1csc(N/N=C/c2c[nH]nc2-c2cc(Cl)sc2Cl)n1	1.61 µg/mL (≈ 2.84 µM)	1.61 µg/mL (≈ 2.84 µM)	1.61 µg/mL (≈ 2.84 µM)	1.61 µg/mL (≈ 2.84 µM)	–	–	–	–
CO/N=C(\C(=O)N[C@@H]1C(=O)N2C(C(=O)O)=C(CSc3nc(=O)c(O)nn3C)CS[C@H]12)c1csc(N)n1 [CEFTRIAXONE]	1.61 µg/mL (≈ 2.91 µM)	1.61 µg/mL (≈ 2.91 µM)	3.12 µg/mL (≈ 5.63 µM)	1.61 µg/mL (≈ 2.91 µM)	–	–	–	–
CSc1ccc(-c2n[nH]cc2/C=N/Nc2nc(-c3cc4ccccc4oc3=O)cs2)cc1	–	–	–	–	inactive	inactive	inactive	inactive
O=c1oc2ccc(Br)cc2cc1-c1csc(N/N=C/c2c[nH]nc2-c2ccc(Cl)cc2Cl)n1	1.61 µg/mL (≈ 2.87 µM)	1.61 µg/mL (≈ 2.87 µM)	3.12 µg/mL (≈ 5.57 µM)	3.12 µg/mL (≈ 5.57 µM)	–	–	–	–
